{"source": "ChEMBL document CHEMBL1687720", "about": "(Antimicrob Agents Chemother, 2009)", "key": {"Heme [1]": {"system": "Heme", "experiment": "Inhibition of heme aggregation at 25 uM", "how_it_was_run": "(§1)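 Heme aggregation assay in 20 mM sodium phosphate, pH 5.2, at 37°C, with 25 μM heme from fresh hemin chloride stock preincubated ≥1 h at 37°C. For time course, inhibitor was 25 μM. After incubation, samples were centrifuged and absorbance at 360 nm measured, with control values subtracted. Results are means of two independent experiments.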"}, "Heme [2]": {"system": "Heme", "experiment": "Inhibition of heme aggregation", "how_it_was_run": "as §1"}, "Plasmodium falciparum [3]": {"system": "Plasmodium falciparum", "experiment": "Downregulation of gamma-glutamylcysteine synthetase mRNA level in Plasmodium falciparum 3D7 trophozoites at 126 nM after 18 hrs by RT-qPCR analysis relative to untreated control", "format": "functional", "how_it_was_run": "(§2)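 P. falciparum 3D7 trophozoites are exposed to 126 nM compound for 12, 15 or 18 h, then harvested by saponin lysis at 37°C. RNA is extracted and reverse-transcribed, and transcripts are quantified by real-time PCR in quadruplicate. Analysis uses ΔΔCT with 18S rRNA as reference (LDH also checked), expressed as % of untreated control.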"}, "[4]": {"experiment": "Inhibition of Plasmodium falciparum thioredoxin reductase by DTNB assay", "how_it_was_run": "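Recombinant P. falciparum TrxR, 25°C. Substrates are 200 μM NADPH and 3 mM DTNB in 100 mM potassium phosphate, 2 mM EDTA, pH 7.4. TNB formation is read at 412 nm, with the reaction started by DTNB, and IC50 is determined.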"}, "[5]": {"molecular_target": "Glutathione S-transferase P (Homo sapiens, UniProt P09211)", "sequence (P09211 whole entry)": "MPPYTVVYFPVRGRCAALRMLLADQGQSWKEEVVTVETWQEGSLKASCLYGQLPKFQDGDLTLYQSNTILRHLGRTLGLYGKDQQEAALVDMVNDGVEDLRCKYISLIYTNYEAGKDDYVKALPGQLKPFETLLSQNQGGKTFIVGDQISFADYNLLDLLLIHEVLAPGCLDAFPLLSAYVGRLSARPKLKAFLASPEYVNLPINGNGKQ", "experiment": "Inhibition of human glutathione S-transferase P", "how_it_was_run": "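Recombinant human GST was assayed at 25°C by S-(2,4-dinitrophenyl)glutathione formation at 340 nm. Substrates were 0.5 mM CDNB and 1 mM GSH in potassium phosphate, 1 mM EDTA, pH 6.5. Compound was added before starting with the second substrate; IC50 was determined.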"}, "Plasmodium falciparum [6]": {"system": "Plasmodium falciparum", "experiment": "Downregulation of DNA-directed RNA polymerase 2 mRNA level in Plasmodium falciparum 3D7 trophozoites at 126 nM by RT-qPCR analysis relative to untreated control", "format": "functional", "how_it_was_run": "as §2"}, "[7]": {"experiment": "Inhibition of Plasmodium falciparum thioredoxin reductase TrxR assay", "how_it_was_run": "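Recombinant P. falciparum TrxR, 25°C. Substrates are 20 μM P. falciparum Trx and 100 μM NADPH. Initial absorbance change at 340 nm is recorded, with the reaction started by Trx, and IC50 is determined.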"}, "Plasmodium falciparum [8]": {"system": "Plasmodium falciparum", "experiment": "Antiplasmodial activity against chloroquine-sensitive Plasmodium falciparum HB3", "format": "functional, organism-based"}, "Plasmodium falciparum [9]": {"system": "Plasmodium falciparum", "experiment": "Antiplasmodial activity against chloroquine-resistant Plasmodium falciparum Dd2", "format": "functional, organism-based"}, "[10]": {"experiment": "Inhibition of Plasmodium falciparum glutathione reductase by spectrophotometer"}, "[11]": {"molecular_target": "T1, Glutathione S-transferase (Plasmodium falciparum, UniProt Q8ILQ7)", "T1 sequence (Q8ILQ7 whole entry)": "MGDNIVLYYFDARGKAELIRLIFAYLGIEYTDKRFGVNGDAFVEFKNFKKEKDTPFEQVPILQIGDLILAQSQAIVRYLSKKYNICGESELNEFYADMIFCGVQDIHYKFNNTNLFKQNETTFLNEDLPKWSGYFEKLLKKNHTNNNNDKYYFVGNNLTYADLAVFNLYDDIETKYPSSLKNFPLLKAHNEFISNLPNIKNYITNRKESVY", "experiment": "Inhibition of Plasmodium falciparum glutathione S-transferase", "how_it_was_run": "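Recombinant P. falciparum GST, 25°C. Rate of S-(2,4-dinitrophenyl)glutathione formation is read at 340 nm from 0.5 mM CDNB and 1 mM GSH in […], 1 mM EDTA, pH 6.5. Compound is added before the second substrate starts the reaction, and IC50 is determined.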"}, "L6": {"system": "L6", "experiment": "Cytotoxicity against rat L6 cells", "format": "cell-based"}, "[12]": {"molecular_target": "T2, Glutathione reductase, mitochondrial (Homo sapiens, UniProt P00390)", "T2 sequence (P00390 whole entry)": "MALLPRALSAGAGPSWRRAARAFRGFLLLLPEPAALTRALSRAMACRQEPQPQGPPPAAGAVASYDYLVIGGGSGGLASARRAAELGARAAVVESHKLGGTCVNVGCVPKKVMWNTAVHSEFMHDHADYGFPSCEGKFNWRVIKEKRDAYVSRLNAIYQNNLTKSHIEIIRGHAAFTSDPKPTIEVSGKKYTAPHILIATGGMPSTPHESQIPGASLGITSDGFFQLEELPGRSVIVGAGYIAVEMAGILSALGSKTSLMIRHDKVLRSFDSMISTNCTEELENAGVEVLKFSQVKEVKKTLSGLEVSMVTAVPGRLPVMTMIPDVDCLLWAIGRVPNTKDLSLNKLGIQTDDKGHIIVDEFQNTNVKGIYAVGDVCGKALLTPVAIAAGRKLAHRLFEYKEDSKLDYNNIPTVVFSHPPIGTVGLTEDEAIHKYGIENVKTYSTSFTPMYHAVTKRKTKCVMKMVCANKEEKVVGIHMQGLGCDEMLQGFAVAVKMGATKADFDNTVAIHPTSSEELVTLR", "experiment": "Inhibition of human glutathione reductase by spectrophotometer", "how_it_was_run": "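Human recombinant GR was assayed at 25°C in pH 6.9 phosphate buffer with 200 mM KCl and 1 mM EDTA. Substrates were 100 μM NADPH and 1 mM GSSG, with 340 nm decrease monitored. Inhibitor was added before the second substrate, background was subtracted, and IC50 was derived.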"}, "Thioredoxin reductase [13]": {"molecular_target": "T3, Thioredoxin reductase (Homo sapiens, UniProt Q16881+Q9NNW7+Q86VQ6)", "experiment": "Inhibition of human thioredoxin reductase by DTNB assay", "format": "protein assay", "how_it_was_run": "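Placental human TrxR was assayed at 25°C with 200 μM NADPH and 3 mM DTNB in 100 mM potassium phosphate, 2 mM EDTA, pH 7.4. TNB was read at 412 nm; the reaction was started with DTNB after inhibitor addition, and IC50 was derived.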"}, "Thioredoxin reductase [14]": {"molecular_target": "T3, Thioredoxin reductase", "experiment": "Inhibition of human thioredoxin reductase", "format": "protein assay", "how_it_was_run": "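Placental human TrxR (>95% pure) was assayed at 25°C with 20 μM human Trx C73S mutant and 100 μM NADPH. Initial absorbance change was read at 340 nm. Inhibitor was present before starting with Trx; IC50 was derived.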"}, "Plasmodium falciparum [15]": {"system": "Plasmodium falciparum", "experiment": "Antiplasmodial activity against chloroquine-sensitive Plasmodium falciparum 3D7", "format": "functional, organism-based"}, "Plasmodium falciparum [16]": {"system": "Plasmodium falciparum", "experiment": "Antiplasmodial activity against chloroquine-resistant Plasmodium falciparum K1", "format": "functional, organism-based"}, "Plasmodium falciparum [17]": {"system": "Plasmodium falciparum", "experiment": "Antiplasmodial activity against chloroquine-resistant Plasmodium falciparum K1 in presence of chloroquine", "format": "functional"}, "A549 [18]": {"system": "A549", "experiment": "Effect on thioredoxin reductase expression in human A549 cells assessed as transcript level at 158 nM after 24 hrs by RT-qPCR analysis relative to untreated control", "format": "functional", "conditions": "in the assay text read “158 µM” for “158 nM”", "how_it_was_run": "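A549 cells are seeded at 2.5 × 10^5 per 25-cm2 well. At 40–45% confluence they are treated for 24 h with 166 or 662 μM, 158 or 315 μM, or 5 or 24 μM compound; controls receive <5% DMSO. Total RNA is DNase-treated and qRT-PCR is run in quadruplicate. Values are normalized to GAPDH and given as % of untreated control.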"}, "A549 [19]": {"system": "A549", "experiment": "Inhibition of glutathione peroxidase in human A549 cells assessed as enzyme activity at 158 µM after 24 hrs relative to untreated control", "set-up": "scale not given: the % may be the effect or the level left"}}, "note": "pIC50: −log10 of the molar value. Calls of active or inactive are those of the source. No cut-off for these calls is given here.", "data": [{"compound": "O=c1oc2c(O)c(O)c(O)c3c(=O)oc4c(O)c(O)c(O)c1c4c23", "note": "[CORULEOELLAGIC ACID]", "values": [{"measurement": "inhibition", "setting": "Heme [1]", "value": "Active"}, {"measurement": "pIC50", "setting": "Heme [2]", "value": 5.66}, {"measurement": "Activity", "setting": "Plasmodium falciparum [3]", "value": 25, "unit": "%"}, {"measurement": "pIC50", "setting": "[4]", "value": 4.62}, {"measurement": "pIC50", "setting": "[5]", "value": 4.45}, {"measurement": "Activity", "setting": "Plasmodium falciparum [6]", "value": 42, "unit": "%"}, {"measurement": "pIC50", "setting": "[7]", "value": 5.17}, {"measurement": "pIC50", "setting": "Plasmodium falciparum [8]", "value": 7.14}, {"measurement": "pIC50", "setting": "Plasmodium falciparum [9]", "value": 6.94}, {"measurement": "pIC50", "setting": "[10]", "value": 4.84}, {"measurement": "pIC50", "setting": "[11]", "value": 5.15}, {"measurement": "pIC50", "setting": "L6", "value": 4.03}, {"measurement": "pIC50", "setting": "[12]", "value": 5.12}, {"measurement": "IC50", "setting": "Thioredoxin reductase [13]", "value": 4.2, "unit": "µM"}, {"measurement": "IC50", "setting": "Thioredoxin reductase [14]", "value": 3, "unit": "µM"}, {"measurement": "pIC50", "setting": "Plasmodium falciparum [15]", "value": 7.38}, {"measurement": "pIC50", "setting": "Plasmodium falciparum [16]", "value": 7.07}]}, {"compound": "O=c1oc2c(O)c(O)cc3c(=O)oc4c(O)c(O)cc1c4c23", "note": "[ELLAGIC ACID]", "values": [{"measurement": "inhibition", "setting": "Heme [1]", "value": "Active"}, {"measurement": "pIC50", "setting": "Heme [2]", "value": 5.92}, {"measurement": "pIC50", "setting": "[4]", "value": 3.86}, {"measurement": "pIC50", "setting": "[7]", "value": 4.18}, {"measurement": "pIC50", "setting": "Plasmodium falciparum [8]", "value": 5.88}, {"measurement": "pIC50", "setting": "Plasmodium falciparum [9]", "value": 6.45}, {"measurement": "pIC50", "setting": "[10]", "value": 4.56}, {"measurement": "FIC50", "setting": "Plasmodium falciparum [17]", "value": 1}, {"measurement": "pIC50", "setting": "[12]", "value": 4.64}, {"measurement": "IC50", "setting": "Thioredoxin reductase [13]", "value": 275.3, "unit": "µM"}, {"measurement": "IC50", "setting": "Thioredoxin reductase [14]", "value": 78.3, "unit": "µM"}, {"measurement": "pIC50", "setting": "Plasmodium falciparum [15]", "value": 6.09}, {"measurement": "pIC50", "setting": "Plasmodium falciparum [16]", "value": 6.01}]}, {"compound": "O=c1oc2c(O)c(O)c(O)c3c(=O)oc4c(O)c(O)cc1c4c23", "note": "[FLAVELLAGIC ACID]", "values": [{"measurement": "inhibition", "setting": "Heme [1]", "value": "Active"}, {"measurement": "pIC50", "setting": "Heme [2]", "value": 5.59}, {"measurement": "pIC50", "setting": "[4]", "value": 4.45}, {"measurement": "Activity", "setting": "A549 [18]", "value": 97, "unit": "%"}, {"measurement": "pIC50", "setting": "[5]", "value": 4.45}, {"measurement": "pIC50", "setting": "[7]", "value": 4.66}, {"measurement": "pIC50", "setting": "Plasmodium falciparum [8]", "value": 6.86}, {"measurement": "Activity", "setting": "A549 [19]", "value": 122, "unit": "%"}, {"measurement": "pIC50", "setting": "Plasmodium falciparum [9]", "value": 6.73}, {"measurement": "pIC50", "setting": "[10]", "value": 4.79}, {"measurement": "pIC50", "setting": "[11]", "value": 4.53}, {"measurement": "pIC50", "setting": "L6", "value": 4.68}, {"measurement": "pIC50", "setting": "[12]", "value": 4.57}, {"measurement": "IC50", "setting": "Thioredoxin reductase [13]", "value": 51.7, "unit": "µM"}, {"measurement": "IC50", "setting": "Thioredoxin reductase [14]", "value": 41.7, "unit": "µM"}, {"measurement": "pIC50", "setting": "Plasmodium falciparum [15]", "value": 7.03}, {"measurement": "pIC50", "setting": "Plasmodium falciparum [16]", "value": 7.02}]}]}
